Experimental data reported in ChEMBL document CHEMBL1147738, “Potent and selective mitogen-activated protein kinase kinase (MEK) 1,2 inhibitors. 1. 4-(4-bromo-2-fluorophenylamino)-1- methylpyridin-2(1H)-ones” (J Med Chem, 2006).
Values belong to the compound of their own block, whether it stands above or below them.

Key:
Malme-3M [1] = assay: Inhibition of basal ERK phosphorylation in Malme-3M cells; format: functional, Homo sapiens
Malme-3M [2] = assay: Inhibition of cellular viability of Malme-3M cells; format: functional, Homo sapiens
[3] = biological target: Mitogen-activated protein kinase 1 (Homo sapiens) (UniProt P28482); assay: Inhibition of MAPK2/ERK2 at 10 uM
Sequence of Mitogen-activated protein kinase 1 (Homo sapiens) (P28482 whole entry): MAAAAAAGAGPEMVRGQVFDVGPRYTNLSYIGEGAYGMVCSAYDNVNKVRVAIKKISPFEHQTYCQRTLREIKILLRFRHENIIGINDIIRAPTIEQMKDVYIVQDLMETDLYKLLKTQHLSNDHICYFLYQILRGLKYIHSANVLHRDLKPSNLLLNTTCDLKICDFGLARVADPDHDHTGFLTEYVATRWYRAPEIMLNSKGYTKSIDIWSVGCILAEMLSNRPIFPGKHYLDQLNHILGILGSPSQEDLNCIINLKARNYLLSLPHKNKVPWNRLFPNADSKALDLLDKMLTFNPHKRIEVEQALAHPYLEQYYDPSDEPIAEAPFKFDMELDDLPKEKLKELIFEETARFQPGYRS
Procedure, shortened: (§1)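 Kinase panel run at Upstate (Dundee). Each compound was tested at 10 µM against each enzyme and reported as % inhibition.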

[4] = biological target: Mitogen-activated protein kinase 14 (Homo sapiens) (UniProt Q16539); assay: Inhibition of SAPK2a/p38 at 10 uM; procedure, shortened: as §1
Sequence of Mitogen-activated protein kinase 14 (Homo sapiens) (Q16539 whole entry): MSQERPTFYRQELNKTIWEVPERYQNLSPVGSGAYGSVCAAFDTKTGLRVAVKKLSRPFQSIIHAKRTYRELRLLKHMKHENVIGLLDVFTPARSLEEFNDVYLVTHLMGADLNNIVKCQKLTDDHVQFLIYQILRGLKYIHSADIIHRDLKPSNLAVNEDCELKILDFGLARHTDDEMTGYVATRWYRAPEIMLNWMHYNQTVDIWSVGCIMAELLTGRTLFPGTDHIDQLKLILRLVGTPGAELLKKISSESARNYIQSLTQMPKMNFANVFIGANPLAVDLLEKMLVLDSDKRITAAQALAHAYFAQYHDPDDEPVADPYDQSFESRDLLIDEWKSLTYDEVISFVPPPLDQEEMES

[5] = biological target: Mitogen-activated protein kinase 11 (Homo sapiens) (UniProt Q15759); assay: Inhibition of SAPK2b/p38--beta-2 at 10 uM; procedure, shortened: as §1
Sequence of Mitogen-activated protein kinase 11 (Homo sapiens) (Q15759 whole entry): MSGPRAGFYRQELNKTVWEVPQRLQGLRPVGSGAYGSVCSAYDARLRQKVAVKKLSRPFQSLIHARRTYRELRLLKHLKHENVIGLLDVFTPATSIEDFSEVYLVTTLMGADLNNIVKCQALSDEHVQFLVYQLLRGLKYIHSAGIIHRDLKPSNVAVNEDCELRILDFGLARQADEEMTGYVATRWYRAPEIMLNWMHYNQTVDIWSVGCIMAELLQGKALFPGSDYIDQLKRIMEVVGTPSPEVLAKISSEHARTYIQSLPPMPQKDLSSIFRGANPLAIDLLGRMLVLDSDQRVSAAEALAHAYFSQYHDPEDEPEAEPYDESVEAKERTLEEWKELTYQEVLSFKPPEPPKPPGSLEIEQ

[6] = biological target: Ribosomal protein S6 kinase alpha-1 (Homo sapiens) (UniProt Q15418); assay: Inhibition of MAPKAP-K1a at 10 uM; procedure, shortened: as §1
[7] = biological target: Mitogen-activated protein kinase 8 (Homo sapiens) (UniProt P45983); assay: Inhibition of JNK/SAPK1c at 10 uM; procedure, shortened: as §1
Sequence of Mitogen-activated protein kinase 8 (Homo sapiens) (P45983 whole entry): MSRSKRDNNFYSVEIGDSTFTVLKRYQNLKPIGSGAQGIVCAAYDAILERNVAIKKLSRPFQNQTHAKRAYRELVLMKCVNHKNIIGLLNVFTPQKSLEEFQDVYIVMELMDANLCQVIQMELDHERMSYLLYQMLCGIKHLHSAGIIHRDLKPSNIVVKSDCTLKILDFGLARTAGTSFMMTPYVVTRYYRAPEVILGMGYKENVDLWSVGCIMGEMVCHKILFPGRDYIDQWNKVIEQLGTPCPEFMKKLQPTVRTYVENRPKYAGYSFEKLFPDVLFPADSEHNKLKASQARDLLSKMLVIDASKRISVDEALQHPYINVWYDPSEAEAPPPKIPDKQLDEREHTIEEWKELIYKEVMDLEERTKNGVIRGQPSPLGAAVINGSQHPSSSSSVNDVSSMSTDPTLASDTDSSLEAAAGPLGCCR

[8] = Clearance in presence of human hepatocytes; format: ADME, cell-based, Liver, Hepatocyte
Procedure, shortened: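 Human hepatocytes (fresh or cryopreserved) diluted to 2 x 10⁶ viable cells/mL in supplemented Krebs-Henseleit buffer pH 7.3, mixed 1:1 with 2 µM compound working solution. Incubated at 37 °C, 5% CO₂, duplicates, one plate per timepoint. Quenched with labetalol internal standard and centrifuged; compound remaining measured by LC-MS/MS (ESI+, MRM).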

[9] = Clearance in rat; format: ADME, organism-based; conditions: Sprague-Dawley, in vivo
Procedure, shortened: (§2)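 Male Sprague Dawley rats (6-10 weeks) received IV 1 mg/kg (10% DMSO/90% saline) and PO 10 mg/kg (1% CMC/0.5% Tween 80). Serial tail-vein plasma was taken up to 24 h (IV) or 72 h (PO) and analysed by LC/MS/MS (9 ng/mL to 20 µg/mL). Parameters were calculated non-compartmentally.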

[10] = Volume of distribution in rat; format: ADME, organism-based; conditions: Sprague-Dawley, in vivo, read-out: Vdss; procedure, shortened: as §2
Rattus norvegicus [11] = assay: AUC in rat at 1 mg/kg, iv; format: ADME, organism-based, Sprague-Dawley, Plasma; set-up: dose 1 mg/kg, route intravenous; conditions: in vivo
Procedure, shortened: (§3)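 Male Sprague Dawley rats (6-10 weeks), fed ad lib, dosed IV at 1 mg/kg (1 mg/mL in 10% DMSO/90% normal saline, 1 mL/kg). Tail-vein EDTA blood sampled 1, 5, 15, 30 min and 1, 2, 4, 8, 12, 24 h. Plasma analysed by LC/MS/MS after methanol protein precipitation, range 9 ng/mL to 20 µg/mL. Parameters derived by non-compartmental analysis.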

Rattus norvegicus [12] = assay: AUC in rat at 10 mg/kg, po; format: ADME, organism-based, Sprague-Dawley, Plasma; set-up: dose 10 mg/kg, route oral; conditions: in vivo
Procedure, shortened: (§4)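 Male Sprague Dawley rats (6-10 weeks) were given 10 mg/kg by oral gavage (2 mg/mL in 1% CMC/0.5% Tween 80, 5 mL/kg). Tail-vein EDTA blood was drawn at 15 and 30 min and 1, 2, 4, 8, 12, 24, 48, 72 h. Plasma was quantified by LC/MS/MS after methanol precipitation. Parameters came from non-compartmental analysis.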

[13] = Half life in rat at 1 mg/kg, iv; format: ADME, organism-based; set-up: dose 1 mg/kg, route intravenous; conditions: Sprague-Dawley, in vivo; procedure, shortened: as §3
[14] = Half life in rat at 10 mg/kg, po; format: ADME, organism-based; set-up: dose 10 mg/kg, route oral; conditions: Sprague-Dawley, in vivo; procedure, shortened: as §4
[15] = Oral bioavailability in rat; format: ADME, organism-based; conditions: Sprague-Dawley, in vivo; procedure, shortened: as §2
[16] = biological target: AMP-activated protein kinase, AMPK (Homo sapiens) (UniProt P54646+O43741+P54619+Q9UGJ0+Q9Y478+Q13131+Q9UGI9); assay: Inhibition of AMPK at 10 uM; format: protein-complex assay; procedure, shortened: as §1
[17] = biological target: T1, Serine/threonine-protein kinase Chk1 (Homo sapiens) (UniProt O14757); assay: Inhibition of CHK1 at 10 uM; procedure, shortened: as §1
T1 sequence (whole entry): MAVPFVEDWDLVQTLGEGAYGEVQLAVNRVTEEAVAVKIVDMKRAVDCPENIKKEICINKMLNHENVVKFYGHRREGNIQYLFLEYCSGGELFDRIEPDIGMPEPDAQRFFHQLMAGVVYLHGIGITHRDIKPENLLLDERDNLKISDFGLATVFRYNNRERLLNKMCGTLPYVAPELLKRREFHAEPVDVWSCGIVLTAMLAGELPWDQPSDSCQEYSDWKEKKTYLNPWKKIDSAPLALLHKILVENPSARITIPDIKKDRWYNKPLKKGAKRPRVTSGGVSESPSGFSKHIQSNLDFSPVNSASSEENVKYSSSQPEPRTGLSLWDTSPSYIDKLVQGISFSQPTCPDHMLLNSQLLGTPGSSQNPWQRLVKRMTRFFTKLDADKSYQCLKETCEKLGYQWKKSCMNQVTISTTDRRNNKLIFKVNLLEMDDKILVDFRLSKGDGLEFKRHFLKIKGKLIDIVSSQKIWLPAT

[18] = biological target: Casein kinase II (Homo sapiens) (UniProt P67870+P68400+P19784); assay: Inhibition of CK2 at 10 uM; format: protein-complex assay; procedure, shortened: as §1
[19] = biological target: Tyrosine-protein kinase Lck (Homo sapiens) (UniProt P06239); assay: Inhibition of LCK at 10 uM; procedure, shortened: as §1
Sequence of Tyrosine-protein kinase Lck (Homo sapiens) (P06239 2-509 limits assumed): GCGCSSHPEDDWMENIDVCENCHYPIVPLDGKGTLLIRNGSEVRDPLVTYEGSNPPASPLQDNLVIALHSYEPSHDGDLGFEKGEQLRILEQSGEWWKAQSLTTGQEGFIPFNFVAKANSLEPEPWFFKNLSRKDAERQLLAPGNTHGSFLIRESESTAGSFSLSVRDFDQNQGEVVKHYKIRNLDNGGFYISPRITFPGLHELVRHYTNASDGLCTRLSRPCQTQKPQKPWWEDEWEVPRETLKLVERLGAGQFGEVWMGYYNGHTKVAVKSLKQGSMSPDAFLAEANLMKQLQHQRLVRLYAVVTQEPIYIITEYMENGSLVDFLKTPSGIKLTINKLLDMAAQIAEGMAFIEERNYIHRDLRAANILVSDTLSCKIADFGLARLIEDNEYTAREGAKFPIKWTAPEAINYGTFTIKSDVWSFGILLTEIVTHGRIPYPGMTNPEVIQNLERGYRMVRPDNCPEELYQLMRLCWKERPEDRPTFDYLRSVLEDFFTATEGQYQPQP

[20] = biological target: Cyclin-dependent kinase 2/cyclin A (Homo sapiens) (UniProt P24941+P20248+P78396); assay: Inhibition of CDK2/cyclin A at 10 uM; format: protein-complex assay; procedure, shortened: as §1
[21] = biological target: Dual specificity tyrosine-phosphorylation-regulated kinase 1A (Homo sapiens) (UniProt Q13627); assay: Inhibition of DYRK1a at 10 uM; procedure, shortened: as §1
[22] = biological target: MAP kinase-activated protein kinase 2 (Homo sapiens) (UniProt P49137); assay: Inhibition of MAPKAP-K2 at 10 uM; procedure, shortened: as §1
Sequence of MAP kinase-activated protein kinase 2 (Homo sapiens) (P49137 whole entry, looked up): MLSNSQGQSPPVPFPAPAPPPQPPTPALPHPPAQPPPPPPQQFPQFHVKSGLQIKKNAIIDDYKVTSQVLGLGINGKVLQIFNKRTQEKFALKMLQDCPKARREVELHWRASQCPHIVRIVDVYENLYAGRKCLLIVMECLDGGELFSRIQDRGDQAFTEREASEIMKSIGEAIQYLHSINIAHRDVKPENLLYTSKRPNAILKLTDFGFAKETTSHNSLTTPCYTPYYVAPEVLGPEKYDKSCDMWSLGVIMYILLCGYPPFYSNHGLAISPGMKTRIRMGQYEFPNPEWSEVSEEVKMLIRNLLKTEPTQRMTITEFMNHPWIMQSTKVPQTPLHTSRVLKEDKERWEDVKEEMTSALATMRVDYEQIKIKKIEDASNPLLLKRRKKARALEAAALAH

[23] = biological target: Ribosomal protein S6 kinase alpha-5 (Homo sapiens) (UniProt O75582); assay: Inhibition of MSK1 at 10 uM; procedure, shortened: as §1
[24] = biological target: T2, MAP kinase-activated protein kinase 5 (Homo sapiens) (UniProt Q8IW41); assay: Inhibition of PRAK at 10 uM; procedure, shortened: as §1
T2 sequence (whole entry): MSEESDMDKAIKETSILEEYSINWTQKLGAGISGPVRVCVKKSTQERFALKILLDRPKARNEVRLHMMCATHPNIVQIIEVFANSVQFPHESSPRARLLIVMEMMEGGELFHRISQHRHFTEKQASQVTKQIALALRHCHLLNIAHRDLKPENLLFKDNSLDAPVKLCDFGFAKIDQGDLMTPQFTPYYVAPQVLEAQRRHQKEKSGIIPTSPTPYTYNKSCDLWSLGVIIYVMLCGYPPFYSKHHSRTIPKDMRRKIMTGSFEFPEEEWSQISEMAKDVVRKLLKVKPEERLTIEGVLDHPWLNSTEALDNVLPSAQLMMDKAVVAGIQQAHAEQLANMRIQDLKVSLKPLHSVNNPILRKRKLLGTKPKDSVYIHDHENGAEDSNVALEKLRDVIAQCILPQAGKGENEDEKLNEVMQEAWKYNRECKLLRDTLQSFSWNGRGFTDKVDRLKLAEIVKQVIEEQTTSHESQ

[25] = biological target: cAMP-dependent protein kinase (PKA) (Homo sapiens) (UniProt P22694+P17612+P22612); assay: Inhibition of PKA at 10 uM; format: protein assay; procedure, shortened: as §1
[26] = biological target: T3, Lymphokine-activated killer T-cell-originated protein kinase (Homo sapiens) (UniProt Q96KB5); assay: Inhibition of PBK at 10 uM; procedure, shortened: as §1
T3 sequence (whole entry): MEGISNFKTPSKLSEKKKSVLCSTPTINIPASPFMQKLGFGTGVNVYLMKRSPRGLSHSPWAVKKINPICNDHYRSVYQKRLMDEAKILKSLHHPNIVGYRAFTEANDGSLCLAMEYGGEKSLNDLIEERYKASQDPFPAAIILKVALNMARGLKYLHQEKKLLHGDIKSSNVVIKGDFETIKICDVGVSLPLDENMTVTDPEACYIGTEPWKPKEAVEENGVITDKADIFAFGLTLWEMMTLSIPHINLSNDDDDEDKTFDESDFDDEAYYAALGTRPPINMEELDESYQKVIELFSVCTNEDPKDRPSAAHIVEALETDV

[27] = biological target: Protein kinase C alpha type (Homo sapiens) (UniProt P17252); assay: Inhibition of PKCa at 10 uM; procedure, shortened: as §1
[28] = biological target: RAC-alpha serine/threonine-protein kinase (Homo sapiens) (UniProt P31749); assay: Inhibition of PKBa at 10 uM; procedure, shortened: as §1
Sequence of RAC-alpha serine/threonine-protein kinase (Homo sapiens) (P31749 whole entry): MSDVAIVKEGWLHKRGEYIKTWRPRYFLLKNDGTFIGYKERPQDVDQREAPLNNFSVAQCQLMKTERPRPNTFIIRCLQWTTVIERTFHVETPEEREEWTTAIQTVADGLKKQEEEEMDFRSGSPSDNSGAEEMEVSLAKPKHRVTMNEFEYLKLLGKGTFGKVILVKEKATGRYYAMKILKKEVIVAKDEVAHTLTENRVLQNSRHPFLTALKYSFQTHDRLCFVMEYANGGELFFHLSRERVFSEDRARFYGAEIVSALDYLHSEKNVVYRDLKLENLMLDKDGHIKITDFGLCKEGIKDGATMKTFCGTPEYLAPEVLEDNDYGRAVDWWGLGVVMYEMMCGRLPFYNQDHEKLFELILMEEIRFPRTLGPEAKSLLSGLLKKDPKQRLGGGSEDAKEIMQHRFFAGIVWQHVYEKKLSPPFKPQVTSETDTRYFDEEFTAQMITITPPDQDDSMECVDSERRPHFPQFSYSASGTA

[29] = biological target: Ribosomal protein S6 kinase (P70S6K) (Homo sapiens) (UniProt Q9UBS0+P23443); assay: Inhibition of p70 S6K at 10 uM; format: protein-complex assay; procedure, shortened: as §1
[30] = biological target: Glycogen synthase kinase-3 beta (Homo sapiens) (UniProt P49841); assay: Inhibition of GSK3b at 10 uM; procedure, shortened: as §1
[31] = biological target: Rho-associated protein kinase 2 (Homo sapiens) (UniProt O75116); assay: Inhibition of ROCK 2 at 10 uM; procedure, shortened: as §1
Sequence of Rho-associated protein kinase 2 (Homo sapiens) (O75116 whole entry, looked up): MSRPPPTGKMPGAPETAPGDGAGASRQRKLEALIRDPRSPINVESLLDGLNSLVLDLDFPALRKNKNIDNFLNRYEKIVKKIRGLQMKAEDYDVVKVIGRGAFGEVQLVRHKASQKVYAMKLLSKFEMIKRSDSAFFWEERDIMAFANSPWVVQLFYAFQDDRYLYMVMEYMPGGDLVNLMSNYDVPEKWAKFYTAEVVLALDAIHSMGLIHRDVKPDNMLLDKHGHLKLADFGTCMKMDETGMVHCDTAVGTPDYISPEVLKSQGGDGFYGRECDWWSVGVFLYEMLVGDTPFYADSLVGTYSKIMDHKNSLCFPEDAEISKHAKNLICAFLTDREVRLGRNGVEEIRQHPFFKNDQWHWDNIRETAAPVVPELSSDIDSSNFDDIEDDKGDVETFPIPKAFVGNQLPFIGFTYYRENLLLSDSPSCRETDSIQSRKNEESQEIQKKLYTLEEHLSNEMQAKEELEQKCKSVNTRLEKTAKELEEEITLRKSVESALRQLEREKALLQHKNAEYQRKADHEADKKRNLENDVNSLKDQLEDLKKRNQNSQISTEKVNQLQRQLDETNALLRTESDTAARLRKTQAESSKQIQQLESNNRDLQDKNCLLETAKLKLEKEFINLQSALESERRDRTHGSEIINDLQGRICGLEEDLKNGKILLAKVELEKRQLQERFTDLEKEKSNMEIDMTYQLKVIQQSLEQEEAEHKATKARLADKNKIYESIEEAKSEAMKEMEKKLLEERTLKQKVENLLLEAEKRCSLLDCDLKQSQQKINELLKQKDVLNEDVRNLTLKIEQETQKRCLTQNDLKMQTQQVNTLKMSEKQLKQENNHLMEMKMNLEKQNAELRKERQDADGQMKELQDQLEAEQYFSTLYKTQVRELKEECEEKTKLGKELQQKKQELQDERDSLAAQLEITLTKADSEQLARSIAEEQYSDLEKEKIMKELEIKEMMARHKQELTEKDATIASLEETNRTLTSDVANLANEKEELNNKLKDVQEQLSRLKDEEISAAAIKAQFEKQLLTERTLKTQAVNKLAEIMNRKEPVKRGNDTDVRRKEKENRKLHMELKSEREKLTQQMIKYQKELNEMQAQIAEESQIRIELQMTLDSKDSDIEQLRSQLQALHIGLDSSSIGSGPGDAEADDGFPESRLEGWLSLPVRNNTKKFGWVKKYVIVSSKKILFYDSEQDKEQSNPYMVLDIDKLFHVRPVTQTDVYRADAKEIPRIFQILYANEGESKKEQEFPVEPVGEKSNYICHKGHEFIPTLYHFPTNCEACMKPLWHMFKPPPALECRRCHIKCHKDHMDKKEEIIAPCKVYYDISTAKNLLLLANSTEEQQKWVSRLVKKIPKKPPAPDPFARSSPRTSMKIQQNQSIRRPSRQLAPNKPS

Compound: CONC(=O)c1cn(C)c(=O)c(F)c1Nc1ccc(Br)cc1F
- Activity (Malme-3M [1]): 22 nM
- Activity (Malme-3M [2]): 145 nM

- inhibition [3]: 7%
- inhibition [4]: 10%
- inhibition [5]: 9%
- inhibition [6]: 6%
- inhibition [7]: 15%
- CLhep predicted [8]: 2 mL/min/kg
- clearance [9]: 0.7 mL/min/kg
- Vd [10]: 0.4 L/kg
- AUC (Rattus norvegicus [11]): 24100 ng·h/mL
- AUC (Rattus norvegicus [12]): 138000 ng·h/mL
- half-life [13]: 6 h
- half-life [14]: 12 h
- bioavailability [15]: 58%
- inhibition [16]: 8%
- inhibition [17]: 13%
- inhibition [18]: 4%
- inhibition [19]: 19%
- inhibition [20]: 25%
- inhibition [21]: 12%
- inhibition [22]: 15%
- inhibition [23]: 7%
- inhibition [24]: 18%
- inhibition [25]: 14%
- inhibition [27]: 6%
- inhibition [28]: 6%
- inhibition [29]: 13%
- inhibition [30]: 21%
- inhibition [31]: 4%
Compound: CCONC(=O)c1cn(C)c(=O)c(F)c1Nc1ccc(Br)cc1F
- inhibition [26]: -1%

Compound: Cn1cc(C(=O)NCC2CC2)c(Nc2ccc(Br)cc2F)c(F)c1=O
- Activity (Malme-3M [1]): 1206 nM
- Activity (Malme-3M [2]): >5000 nM

Compound: Cn1cc(C(=O)O)c(Nc2ccc(Br)cc2F)c(F)c1=O
- Activity (Malme-3M [1]): >10000 nM
- Activity (Malme-3M [2]): >5000 nM

Compound: Cn1cc(C(=O)NOCCO)c(Nc2ccc(Br)cc2F)c(F)c1=O
- Activity (Malme-3M [1]): 22 nM
- Activity (Malme-3M [2]): 115 nM

Compound: Cn1cc(C(=O)NOCC2CC2)c(Nc2ccc(Br)cc2F)c(Cl)c1=O
- Activity (Malme-3M [1]): 27 nM
- Activity (Malme-3M [2]): 195 nM

Compound: Cn1cc(C(=O)NOCC2CC2)c(Nc2ccc(Br)cc2F)cc1=O
- Activity (Malme-3M [1]): 26 nM
- Activity (Malme-3M [2]): 165 nM

Compound: Cn1cc(C(=O)NOCC2CC2)c(Nc2ccc(Br)cc2F)c(F)c1=O
- Activity (Malme-3M [1]): 3.4 nM
- Activity (Malme-3M [2]): 22 nM
